From ChEMBL document CHEMBL2040734, “Benzothiazoles: search for anticancer agents” (2012)

Legend:
Format in all cases: functional
NCI-H460 = assay: Cytotoxicity against human NCI-H460 cells assessed as cell growth at 10 uM after 48 hrs by sulforhodamine B assay; conditions: NCI-H460, 48 h, read-out: Activity
NCI-H522 = assay: Cytotoxicity against human NCI-H522 cells assessed as cell growth at 0.01 uM after 48 hrs by sulforhodamine B assay; conditions: NCI-H522, 48 h, read-out: Activity
TK-10 [1] = assay: Cytotoxicity against human TK10 cells assessed as cell growth at 100 uM after 48 hrs by sulforhodamine B assay; conditions: TK-10, 48 h, read-out: Activity
786-0 = assay: Cytotoxicity against human 786-0 cells assessed as cell growth at 10 '-5 M after 48 hrs by sulforhodamine B assay; conditions: 786-0, 48 h, read-out: Activity
In short: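 Primary NCI-60 single-dose screen at 10 µM. Cells were grown in RPMI 1640 with 5% FBS and 2 mM L-glutamine and plated 24 h before drug addition. Compound was solubilized in DMSO, then exposed for 48 h at 37 °C under 5% CO2. Cells were TCA-fixed and stained with SRB, and absorbance was read at 515 nm. Growth was expressed relative to time-zero and untreated controls.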

A498 = assay: Cytotoxicity against human A498 cells assessed as cell growth at 1 uM after 48 hrs by sulforhodamine B assay; conditions: A498, 48 h, read-out: Activity
In short: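 NCI-60 five-dose screen. Cells were grown in RPMI 1640 with 5% FBS and 2 mM L-glutamine and preincubated 24 h. Compound (DMSO stock) was tested at 0.01, 0.1, 1, 10 and 100 µM for 48 h at 37 °C. Cells were fixed in situ with cold TCA (final 10%) and stained with 0.4% SRB. A515 was read, and percent growth was calculated against time-zero and control plates.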

TK-10 [2] = assay: Cytotoxicity against human TK10 cells assessed as cell growth at 0.01 uM after 48 hrs by sulforhodamine B assay; conditions: TK-10, 48 h, read-out: Activity
M14 = assay: Cytotoxicity against human M14 cells assessed as cell growth at 10 uM after 48 hrs by sulforhodamine B assay; conditions: M14, 48 h, read-out: Activity
MOLT-4 = assay: Growth inhibition of human MOLT4 cells after 48 hrs by sulforhodamine B assay; conditions: MOLT-4, 48 h
In short: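 Leukemia suspension lines were grown in RPMI 1640 with 5% FBS and 2 mM L-glutamine and plated at 5000–40,000 cells/well with 24 h preincubation. They were treated at 0.01, 0.1, 1, 10 and 100 µM (DMSO stock) for 48 h at 37 °C. Settled cells were fixed with 80% TCA (16% final) and stained with 0.4% SRB in 1% acetic acid, then read at 515 nm. GI50 was calculated against time-zero and control wells.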

SN12C = assay: Cytotoxicity against human SN12C cells assessed as cell growth at 1 uM after 48 hrs by sulforhodamine B assay; conditions: read-out: Activity
OVCAR-3 = assay: Cytotoxicity against human OVCAR3 cells assessed as cell growth at 1 uM after 48 hrs by sulforhodamine B assay; conditions: OVCAR-3, 48 h, read-out: Activity
SF-295 [3] = assay: Cytotoxicity against human SF295 cells assessed as cell growth at 10 '-5 M after 48 hrs by sulforhodamine B assay; conditions: SF-295, 48 h, read-out: Activity
KM12 = assay: Cytotoxicity against human KM12 cells assessed as cell growth at 0.1 uM after 48 hrs by sulforhodamine B assay; conditions: KM12, 48 h, read-out: Activity
NCI-H322M [4] = assay: Cytotoxicity against human NCI-H322M cells assessed as cell growth at 100 uM after 48 hrs by sulforhodamine B assay; conditions: read-out: Activity
SF-295 [5] = assay: Cytotoxicity against human SF295 cells assessed as cell growth at 10 uM after 48 hrs by sulforhodamine B assay; conditions: SF-295, 48 h, read-out: Activity
HOP-62 = assay: Growth inhibition of human HOP62 cells after 48 hrs by sulforhodamine B assay; conditions: HOP-62, 48 h; for CC50: read-out: LC50 (the source's name)
In short: (§1)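 Adherent NCI-60 lines were grown in RPMI 1640 with 5% FBS and 2 mM L-glutamine, plated at 5000–40,000 cells/well and preincubated 24 h. They were then exposed to five concentrations (0.01–100 µM, from a DMSO stock) for 48 h at 37 °C, 5% CO2. Cells were fixed with cold TCA (10% final, 60 min, 4 °C) and stained with 0.4% SRB. Dye was solubilized in 10 mM Tris base and A515 read. GI50 was derived from time-zero, control and treated absorbances.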

NCI-H322M [6] = assay: Growth inhibition of human NCI-H322M cells after 48 hrs by sulforhodamine B assay; conditions: for CC50: read-out: LC50 (the source's name); in short: as §1
UACC-257 = assay: Cytotoxicity against human UACC257 cells assessed as cell growth at 0.01 uM after 48 hrs by sulforhodamine B assay; conditions: UACC-257, 48 h, read-out: Activity
IGROV-1 [7] = assay: Cytotoxicity against human IGROV1 cells assessed as cell growth at 1 uM after 48 hrs by sulforhodamine B assay; conditions: IGROV-1, 48 h, read-out: Activity
PC-3 = assay: Growth inhibition of human PC3 cells after 48 hrs by sulforhodamine B assay; conditions: PC-3, 48 h; for CC50: read-out: LC50 (the source's name); in short: as §1
U-251 = assay: Cytotoxicity against human U251 cells assessed as cell growth at 100 uM after 48 hrs by sulforhodamine B assay; conditions: U-251, 48 h, read-out: Activity
T47D = assay: Cytotoxicity against human T47D cells assessed as cell growth at 0.01 uM after 48 hrs by sulforhodamine B assay; conditions: read-out: Activity
IGROV-1 [8] = assay: Cytotoxicity against human IGROV1 cells assessed as cell growth at 0.1 uM after 48 hrs by sulforhodamine B assay; conditions: IGROV-1, 48 h, read-out: Activity
MDA-MB-435 = assay: Cytotoxicity against human MDA-MB-435 cells assessed as cell growth at 10 uM after 48 hrs by sulforhodamine B assay; conditions: MDA-MB-435, 48 h, read-out: Activity
RPMI-8226 = assay: Cytotoxicity against human RPMI8226 cells assessed as cell growth at 1 uM after 48 hrs by sulforhodamine B assay; conditions: RPMI-8226, 48 h, read-out: Activity
SK-MEL-5 = assay: Cytotoxicity against human SK-MEL-5 cells assessed as cell growth at 1 uM after 48 hrs by sulforhodamine B assay; conditions: SK-MEL-5, 48 h, read-out: Activity
SK-MEL-2 = assay: Cytotoxicity against human SK-MEL-2 cells assessed as cell growth at 10 '-5 M after 48 hrs by sulforhodamine B assay; conditions: SK-MEL-2, 48 h, read-out: Activity

Compound: Cc1ccc2nc(Nc3c(C)cccc3C)sc2c1
- growth at 10 µM (NCI-H460): 22%
- growth at 0.01 µM (NCI-H522): 85%
- growth at 100 µM (TK-10 [1]): 72%
- growth at 10 µM (786-0): 57.8%
- growth at 1 µM (A498): 53%
- growth at 0.01 µM (TK-10 [2]): 104%
- growth at 10 µM (M14): 42%
- GI50 (MOLT-4): > 100 µM
- LC50 (MOLT-4): > 100 µM
- TGI (MOLT-4): > 100 µM
- growth at 1 µM (SN12C): 65%
- growth at 1 µM (OVCAR-3): 72%
- growth at 10 µM (SF-295 [3]): 18.9%
- growth at 0.1 µM (KM12): 103%
- growth at 100 µM (NCI-H322M [4]): 69%
- growth at 10 µM (SF-295 [5]): 15%
- GI50 (HOP-62): 3.86 µM
- TGI (HOP-62): > 100 µM
- CC50 (HOP-62): > 100 µM
- GI50 (NCI-H322M [6]): > 100 µM
- TGI (NCI-H322M [6]): > 100 µM
- CC50 (NCI-H322M [6]): > 100 µM
- growth at 0.01 µM (UACC-257): 101%
- growth at 1 µM (IGROV-1 [7]): 83%
- TGI (PC-3): > 100 µM
- CC50 (PC-3): > 100 µM
- growth at 100 µM (U-251): 31%
- growth at 0.01 µM (T47D): 94%
- growth at 0.1 µM (IGROV-1 [8]): 108%
- growth at 10 µM (MDA-MB-435): -26%
- growth at 1 µM (RPMI-8226): 75%
- growth at 1 µM (SK-MEL-5): 66%
- growth at 10 µM (SK-MEL-2): 34.6%

Compound: Clc1cccc(Cl)c1Nc1nc2cccc(Cl)c2s1
- growth at 10 µM (NCI-H460): -75%
- growth at 0.01 µM (NCI-H522): 88%
- growth at 100 µM (TK-10 [1]): -67%
- growth at 10 µM (786-0): -59.7%
- growth at 1 µM (A498): 26%
- growth at 0.01 µM (TK-10 [2]): 98%
- growth at 10 µM (M14): -68%
- GI50 (MOLT-4): 1.05 µM
- LC50 (MOLT-4): > 100 µM
- TGI (MOLT-4): 3.75 µM
- growth at 1 µM (SN12C): 46%
- growth at 1 µM (OVCAR-3): 50%
- growth at 10 µM (SF-295 [3]): -45.1%
- growth at 0.1 µM (KM12): 101%
- growth at 100 µM (NCI-H322M [4]): -95%
- growth at 10 µM (SF-295 [5]): -87%
- GI50 (HOP-62): 1.27 µM
- TGI (HOP-62): 2.62 µM
- CC50 (HOP-62): 5.38 µM
- GI50 (NCI-H322M [6]): 1.46 µM
- TGI (NCI-H322M [6]): 3.01 µM
- CC50 (NCI-H322M [6]): 6.19 µM
- growth at 0.01 µM (UACC-257): 102%
- growth at 1 µM (IGROV-1 [7]): 55%
- GI50 (PC-3): 0.526 µM
- TGI (PC-3): 2.3 µM
- CC50 (PC-3): 6.81 µM
- growth at 100 µM (U-251): -50%
- growth at 0.01 µM (T47D): 95%
- growth at 0.1 µM (IGROV-1 [8]): 103%
- growth at 10 µM (MDA-MB-435): -77%
- growth at 1 µM (RPMI-8226): 46%
- growth at 1 µM (SK-MEL-5): 50%
- growth at 10 µM (SK-MEL-2): -52.7%
